Assay outcomes from PubChem.
Hits are enriched below; roughly 9.6% of the tested compounds scored in any of these assays.
bCat KO growth: beta-catenin-lacking colon tumor cell growth suppression. HCT116 beta-catenin knockout viability, CellTiter-Glo, 60 h; active compounds read low. viability, % at 10 µM. actives 1.5% (n = 140,000). AID 818;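 active = viability at or under a set limit, the compound median less 4 SD, cut at about 6% in these data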
Lmaj promast: Leishmania major promastigote growth inhibition; Leishmania major promastigotes, resazurin fluorescence viability; inhibition, % at 10 µM; actives 9% (n = 200,000); AID 1063; in the data active = inhibition above about 50%;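 note: promastigotes grown with compound for 44 hours at 28 °C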
PMI act: increases human mannose-6-phosphate isomerase activity; actives 0.005% (n = 190,000); activation factor at 20 µM; P34949; purified human PMI, coupled resazurin fluorescence, 20 min; active compounds read high; 1 = vehicle control, 0 substrate-free wells;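 active = activation factor of 2 or more at 20 µM, relative to plate controls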
Target sequence (P34949 whole entry, looked up): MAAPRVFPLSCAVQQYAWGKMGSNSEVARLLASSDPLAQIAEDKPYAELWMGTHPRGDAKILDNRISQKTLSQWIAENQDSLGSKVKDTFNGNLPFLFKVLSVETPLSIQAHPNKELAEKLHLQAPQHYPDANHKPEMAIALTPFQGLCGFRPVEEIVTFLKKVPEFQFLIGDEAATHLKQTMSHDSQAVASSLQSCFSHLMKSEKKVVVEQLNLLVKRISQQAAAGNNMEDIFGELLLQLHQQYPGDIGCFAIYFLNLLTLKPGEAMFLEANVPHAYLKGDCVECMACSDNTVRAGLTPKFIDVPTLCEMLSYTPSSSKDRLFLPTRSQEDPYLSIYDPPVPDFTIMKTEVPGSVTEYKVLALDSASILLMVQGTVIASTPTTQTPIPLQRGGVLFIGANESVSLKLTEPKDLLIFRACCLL
HCT116 PTEN-null: growth suppressors of cells with PTEN tumor suppressor deletion; HCT116 PTEN-null viability, CellTiter-Glo, 60 h; active compounds read low; viability, % at 10 µM; actives 1.2% (n = 140,000); AID 827;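 active = viability at or below a set limit, 4 SD under the median of all tested compounds, cut at about 3.7% in these data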;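 note: PTEN knockout HCT116 line with beta catenin targeted HCT116 as companion control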
PMI act satM6P: increases human PMI activity with near-saturating mannose 6-phosphate. P34949. coupled PMI enzyme assay, resazurin fluorescence, 20 min; active compounds read high; 1 = untreated enzyme, 0 = substrate-free blank. activation factor at 20 µM. actives 0.34% (n = 190,000). AID 1216;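 active = activation factor of 2 or more at 20 µM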
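Test system – human PMI in coupled enzyme assay · Timing – 20 min incubation at room temperature · Detection – Diaphorase-driven resazurin-to-resorufin fluorescence, excitation 544, emission 590 nm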
L major 1uM: blocks Leishmania major promastigote growth at 1 uM, repeat screen. shares compounds with Lmaj promast. actives 13% (n = 1,100). L. major promastigote growth, resazurin fluorescence, 48 h. AID 1258. inhibition, % at 1 µM;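 active = inhibition above about 50% in both repeat tests, limit read from the data; inconclusive = one repeat under the set limit, the other over it; inactive = both repeats under the set limit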
Each line names hits and unclear results; the compound was inactive in the other large screens (follow-up assays come after a bar, where shown); ! = repeats disagree.

CCCCOP(=O)(CN1CCOCC1)OCCCC	none
CC(NC(=O)Oc1ccccc1)C(c1cccs1)N1CCOCC1 (stereo unspecified)	none
CCOC(=O)c1cncn1[C@H](C)c1ccccc1	none (no result: bCat KO growth, Lmaj promast, HCT116 PTEN-null)
CN(C)C(=S)SSC(=S)N(C)C	Lmaj promast 101 (no result: bCat KO growth, HCT116 PTEN-null) | L major 1uM 99
COC(=O)C1=C(N)Oc2cc(C)oc(=O)c2C12C(=O)Nc1ccccc12 (stereo unspecified)	none (no result: bCat KO growth, HCT116 PTEN-null)
CCOC(C(=O)OCCCN(CC)CC)(c1ccccc1)c1ccccc1	Lmaj promast 100
COc1cc2ccccc2cc1C(=O)Nc1ccc(Cc2ccncc2)cc1	Lmaj promast 99
COc1ccc(C(O)c2cc(OC)ccc2OP(=O)(N(C)C)N(C)C)cc1 (stereo unspecified)	none
COc1ccc(CCN(C)Cc2ccncc2)cc1OC	none
CCOc1ccc(N2C(=O)/C(=C\c3cccs3)C(=O)NC2=S)cc1	Lmaj promast 100, PMI act satM6P 2.2 (no result: bCat KO growth, HCT116 PTEN-null)
CSc1ccc(C(=O)C(C)(C)N2CCOCC2)cc1	none
CCOC(=O)N(CC)c1ccc(C(O)(C(=O)OC)C(F)(F)F)cc1 (stereo unspecified)	Lmaj promast 91
COc1ccc(CCC(C)NCCc2ccccc2)cc1 (stereo unspecified)	Lmaj promast 89
O=C1NC(=O)N(Cc2ccccc2)C(=O)/C1=C\c1ccco1	PMI act satM6P 2.3 (no result: bCat KO growth, HCT116 PTEN-null)
CCOC(=O)C1(CCCc2ccccc2)CCN(C2CCCC2)CC1	Lmaj promast 71 (no result: bCat KO growth, HCT116 PTEN-null)
Cc1cc(/C=C2/C(=O)NC(=O)N(C)C2=O)c(C)n1-c1ccccc1	none (no result: bCat KO growth, HCT116 PTEN-null)
CCc1ccc(/C=C(/C#N)C(N)=S)cc1	Lmaj promast 50 | L major 1uM inactive
O=C1CCCN1c1ccc(S(=O)(=O)O)cc1 (tested in a mixture with another compound)	none
FC(F)(F)c1ccc2c(c1)N(CCCN1CCN(CCCl)CC1)c1ccccc1S2	Lmaj promast 100 | L major 1uM inactive
CC12CN3CC(C)(CN(C1)C3c1ccco1)C2=O (stereo unspecified)	none
CCC1(CC)C(=O)N(Cc2ccccc2)C(=O)N(Cc2ccccc2)C1=O	Lmaj promast 82 | L major 1uM inconclusive
CC1CCC(NCCc2ccc3c(c2)OCO3)CC1 (stereo unspecified)	Lmaj promast 93
COC(=O)C(O)(c1ccc(N(C)C(=O)COc2ccccc2)cc1)C(F)(F)F (stereo unspecified)	none
CCCCCCN1CCN(c2ccc(Cl)cc2)CC1	Lmaj promast 82 (no result: bCat KO growth, HCT116 PTEN-null)
S=P(Nn1cnnc1)(c1ccc(Br)cc1)c1ccc(Br)cc1	none (no result: bCat KO growth, HCT116 PTEN-null)
N#Cc1ccc(N2CCNCC2)c(F)c1	none
COC(=O)[C@@H]1[C@@H](C(=O)OC)C2(c3ccccc3-c3ccccc32)N(c2ccc(Cl)cc2)N1C#N	bCat KO growth 0.8, Lmaj promast 74, HCT116 PTEN-null 1.2 | L major 1uM 57
CCCCCCN=C(C)c1c(O)n(CCCC)c(=O)[nH]c1=O	none
O=C(c1ccc(-c2ccccc2)c(F)c1)C1CCCN(CCO)C1 (stereo unspecified)	Lmaj promast 99 (no result: bCat KO growth, HCT116 PTEN-null) | L major 1uM 63
CCOC(=O)C1(CCOc2ccccc2)CCN(Cc2ccc(C)s2)CC1	Lmaj promast 81 (no result: bCat KO growth, HCT116 PTEN-null)
CCOc1cc(C2NCc3ccccc3-n3cccc32)ccc1O (stereo unspecified)	Lmaj promast 99 | L major 1uM inactive
COc1cc2c3cc1Oc1cc(ccc1O)C[C@@H]1c4c(cc(OC)c(O)c4Oc4ccc(cc4)C[C@H]3N(C)CC2)CCN1C	Lmaj promast 100
COc1ccc(CCNC2CCCCC2)cc1	none (no result: bCat KO growth, HCT116 PTEN-null)
COc1ccc2oc3c(c2c1)NC(=O)CN=C3c1ccccc1	none (no result: bCat KO growth, HCT116 PTEN-null)
CN1CCN(C(=O)COc2ccc(-c3nc4ccccc4s3)cc2)CC1	Lmaj promast 100
CCOC(=O)C1(CCc2ccccc2)CCN(C2CCSCC2)CC1	Lmaj promast 88 (no result: bCat KO growth, HCT116 PTEN-null)
CCCCCc1nc2ccccc2c(=O)n1-c1ccccc1[N+](=O)[O-]	Lmaj promast 51
CN(CC1COc2ccccc2O1)c1nc(-c2cccnc2)nc2ccccc12 (stereo unspecified)	Lmaj promast 69 (no result: PMI act, PMI act satM6P)
O=c1c(C=Nc2cccnc2Cl)c(O)n(CCCCl)c(=O)n1C1CCCCC1	none
CCN(CC)CCCOC(=O)C(OC(C)C)(c1ccccc1)c1ccccc1	Lmaj promast 89
Cc1c(NC(=O)C(C)OC(=O)Cc2ccccc2)c(=O)n(-c2ccccc2)n1C (stereo unspecified)	none
c1cc2c(cc1CCNC1C3CC4CC(C3)CC1C4)OCO2 (stereo unspecified)	Lmaj promast 86
CCN(CC)P(=O)(/C=C(\Cl)c1ccccc1)/C=C(\Cl)c1ccccc1	none (no result: bCat KO growth, HCT116 PTEN-null)
Cn1c(=O)c2c(nc(N/N=C/c3c(O)n(-c4ccccc4)c(=S)[nH]c3=O)n2C)n(C)c1=O	none
Cc1ccc(-c2nc3ccccc3c(=O)n2-c2ncccc2C)cc1	none
Cc1cc2c(C(C)C)c(O)c(O)c(C=O)c2c(O)c1-c1c(C)cc2c(C(C)C)c(O)c(O)c(C=O)c2c1O	bCat KO growth 4.8, HCT116 PTEN-null 1.9!
CC(C)NS(=O)(=O)c1ccc(OCC(=O)N2CCN(C)CC2)cc1	none
CCOC(=O)C1(CCc2ccccc2)CCN(Cc2ccc3c(c2)OCCO3)CC1	Lmaj promast 84 (no result: bCat KO growth, HCT116 PTEN-null)
O=C1NC(=O)C(=Cc2ccc(-c3cc(Cl)ccc3[N+](=O)[O-])o2)C(=O)N1	Lmaj promast 64 (no result: bCat KO growth, HCT116 PTEN-null)
CCCCNC(=O)Nc1ccc(C(O)(C(=O)OCC)C(F)(F)F)cc1 (stereo unspecified)	none
C=CCN1C(=O)/C(=C/c2cc(C)n(-c3ccccn3)c2C)C(=O)NC1=S	Lmaj promast 96
N#CCN1CCN(c2ccc(C(F)(F)F)cc2)CC1	none
COc1ccc(C2SCC(=O)Nc3c2c(=O)[nH]n3C2CCCCC2)cc1 (stereo unspecified)	none
CCOC(=O)C1(c2ccccc2)CCN(Cc2cccc(C(=O)O)c2)CC1	none
CCOC(=O)C1(c2ccccc2)CCN(CC(=O)Nc2cccc3ccccc23)CC1	none
COC(=O)N(C)c1ccc(C(O)(C(=O)OC)C(F)(F)F)cc1 (stereo unspecified)	Lmaj promast 87
CC1=NN(Cc2c[nH]c3ccccc23)C(C)(C)C1	none (no result: bCat KO growth, HCT116 PTEN-null)
CCOc1cccc(C2NCc3ccccc3-n3cccc32)c1O (stereo unspecified)	none
CC(C)Oc1cccc(C(=O)C2CCCN(Cc3ccon3)C2)c1 (stereo unspecified)	none (no result: bCat KO growth, HCT116 PTEN-null)
CN(C)C(=O)CSc1nnc([C@@H](N)Cc2ccccc2)o1	none
O=C1NC(=S)N(c2ccccc2F)C(=O)/C1=C\c1cccs1	none
C=CCC1C(=O)NC(=S)NC1=O	PMI act satM6P 2 (no result: bCat KO growth, HCT116 PTEN-null)
